As a reminder, the EC50 is the concentration needed to bring the measured effect to its halfway point. A low value points to greater potency. The IC50 is the concentration that gives 50% inhibition. Lower therefore signals higher potency.

The values that follow come from ChEMBL document CHEMBL1128196, “Topographical modification of melanotropin peptide analogues with beta-methyltryptophan isomers at position 9 leads to differential potencies and prolonged biological activities” (J Med Chem, 1995).

Data set [1] has as its target T1, Melanocyte-stimulating hormone receptor (Homo sapiens, UniProt Q01726). The data set can be described thus: Effective concentration against Melanocortin 1 receptor transfected into L-cells was determined by concentration of peptide for 50% maximal cAMP generation. The format is functional. An outline of the steps:
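Human MC1R stably transfected into mouse L-cells, grown to confluence. Stopped with ice-cold ethanol. cAMP in the dried supernatant measured by competitive binding kit. Value is concentration for 50% maximal cAMP generation; n = 4.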

A short description of data set [2]: Relative rate determined by setting MTII equal to 1 and dividing the apparent k-1 by the MTII value. The format is ADME.
Data set [3] concerns the target Melanocortin 1 receptor (Rana pipiens). The data set can be described thus: Effective concentration for the effect of Melanocortin 1 receptor in the frog skin.
Data set [4] addresses T1, Melanocyte-stimulating hormone receptor. Briefly: The concentration that inhibits 50% specific binding was determined against the Melanocortin 1 receptor. An outline of the steps: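 Cloned human MC1R stably expressed in L-cells, grown to confluence. Cells washed in binding buffer (MEM, 25 mM HEPES pH 7.4, 0.2% BSA, phenanthroline, leupeptin, bacitracin). Cells washed, lysed in NaOH/Triton, gamma counted.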

T1 sequence (Q01726 whole entry): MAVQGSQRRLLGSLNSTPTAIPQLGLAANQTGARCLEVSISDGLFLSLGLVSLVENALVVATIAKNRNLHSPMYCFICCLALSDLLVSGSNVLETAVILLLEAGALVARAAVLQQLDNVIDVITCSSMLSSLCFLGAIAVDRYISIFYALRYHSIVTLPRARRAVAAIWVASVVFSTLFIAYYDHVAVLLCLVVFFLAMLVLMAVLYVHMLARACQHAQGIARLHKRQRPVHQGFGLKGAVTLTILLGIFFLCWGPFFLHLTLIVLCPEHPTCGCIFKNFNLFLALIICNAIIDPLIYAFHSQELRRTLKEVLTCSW

Consider `CCCC[C@H](NC(C)=O)C(=O)N[C@H]1CC(=O)NCCCCC(C(N)=O)NC(=O)[C@@H]([C@@H](C)c2c[nH]c3ccccc23)NC(=O)[C@H](CCCN=C(N)N)NC(=O)C(Cc2ccccc2)NC(=O)[C@H](Cc2c[nH]cn2)NC1=O` (single isomer, unassigned), for which the EC50 came to 1 nM in data set [1] and 0.06 nM in data set [3]. In addition, the Relative dissociation rate in data set [2] was determined as 2.58. In data set [4], this molecule gave an IC50 of 3 nM.

`CCCC[C@H](NC(C)=O)C(=O)N[C@@H](CC(=O)O)C(=O)N[C@@H](Cc1c[nH]cn1)C(=O)N[C@@H](Cc1ccccc1)C(=O)N[C@@H](CCCN=C(N)N)C(=O)N[C@@H](C(=O)N[C@@H](CCCCN)C(N)=O)[C@H](C)c1c[nH]c2ccccc12` yielded an EC50 in data set [1] of 0.4 nM. Also, the Relative dissociation rate in data set [2] is on record as 2.33. The IC50 in data set [4] was 2 nM.

Turning to `CCCC[C@H](NC(C)=O)C(=O)N[C@H]1CC(=O)NCCCCC(C(N)=O)NC(=O)C([C@H](C)c2c[nH]c3ccccc23)NC(=O)[C@H](CCCN=C(N)N)NC(=O)C(Cc2ccccc2)NC(=O)[C@H](Cc2c[nH]cn2)NC1=O` (single isomer, unassigned), the EC50 was 3 nM in data set [1] and 28.6 nM in data set [3]. In data set [2], the Relative dissociation rate is 2.5. In data set [4], this molecule returned an IC50 of 15 nM.

In the case of `CCCC[C@H](NC(C)=O)C(=O)N[C@H]1CC(=O)NCCCCC(C(N)=O)NC(=O)C([C@@H](C)c2c[nH]c3ccccc23)NC(=O)[C@H](CCCN=C(N)N)NC(=O)C(Cc2ccccc2)NC(=O)[C@H](Cc2c[nH]cn2)NC1=O` (single isomer, unassigned), the EC50 is 0.3 nM in data set [1] and 0.44 nM in data set [3]. The Relative dissociation rate in data set [2] stood at 0.75. The molecule also registered an IC50 in data set [4] of 0.5 nM.
